IC50 data for seven compounds are collected here from ChEMBL document CHEMBL1146121 (J Med Chem, 2006).

Experiment [1] addresses T1, 1-deoxy-D-xylulose 5-phosphate reductoisomerase (Escherichia coli K-12, UniProt P45568).
T1 sequence (P45568 whole entry): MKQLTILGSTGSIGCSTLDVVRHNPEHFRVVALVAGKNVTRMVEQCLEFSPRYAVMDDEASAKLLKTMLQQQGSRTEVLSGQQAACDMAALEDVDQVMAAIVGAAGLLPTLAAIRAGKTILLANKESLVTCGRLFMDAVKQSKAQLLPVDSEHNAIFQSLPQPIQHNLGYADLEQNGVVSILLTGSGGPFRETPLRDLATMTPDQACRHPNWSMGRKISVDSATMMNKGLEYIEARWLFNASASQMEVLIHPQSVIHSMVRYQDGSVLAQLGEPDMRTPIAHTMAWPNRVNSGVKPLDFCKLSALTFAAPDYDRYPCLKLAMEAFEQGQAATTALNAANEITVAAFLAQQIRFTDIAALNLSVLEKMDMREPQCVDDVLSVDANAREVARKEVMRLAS
In words: Inhibition of recombinant Escherichia coli DXR. The procedure, abridged: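 Enzyme activity measured as conversion of DOXP to MEP, read out via the NADPH dependence of the reductoisomerase reaction.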

In experiment [2] the test system is Plasmodium falciparum. Kind of experiment: Inhibition of Plasmodium falciparum 3D7. It is filed as functional, organism-based. The essentials:
(§1)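 Intraerythrocytic parasites cultured with the test agent in a semiautomated microdilution format. Growth was followed by incorporation of tritium-labelled hypoxanthine.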

The test system of experiment [3] is Plasmodium falciparum. Kind of experiment: Inhibition of Plasmodium falciparum Dd2. It is filed as functional, organism-based. The essentials: as §1

In the case of `CC(=O)N(O)CC1CC1(c1ccccc1)P(=O)(O)O` (centres undefined), in experiment [1], the IC50 is over 30 µM.
`CC(=O)N(O)C[C@@H]1C[C@H]1P(=O)(O)O`: the results for the IC50 (with Plasmodium falciparum [2]; in the experiment with Plasmodium falciparum [3]; in experiment [1]) were 0.32 µM, 0.48 µM and 0.05 µM, respectively.
As for `O=CN(O)C[C@@H]1C[C@H]1P(=O)(O)O`, the IC50 in the experiment with Plasmodium falciparum [2] amounted to 2.1 µM; in the experiment with Plasmodium falciparum [3], 2 µM; in experiment [1] it was 0.313 µM.
For the compound `O=CN(O)CCCP(=O)(O)O` [FOSMIDOMYCIN], the IC50 in the experiment with Plasmodium falciparum [2] is 0.4 µM; in the experiment on Plasmodium falciparum [3] it was 0.48 µM.
With `CC(=O)N(O)CCCP(=O)(O)O` [FR-900098], the IC50 was 0.24 µM with Plasmodium falciparum [2], 0.28 µM in the experiment on Plasmodium falciparum [3] and 0.058 µM in experiment [1].
Consider `CC(=O)N(O)CC1CC1P(=O)(O)O` (centres undefined), for which the IC50 in experiment [1] is 0.16 µM.
The same measure, in the same setting: next, `CCC(=O)N(O)C[C@@H]1C[C@H]1P(=O)(O)O`: over 3 µM.
